Experimental findings from ChEMBL document CHEMBL4406907, “Exploration of zinc-binding groups for the design of inhibitors for the oxytocinase subfamily of M1 aminopeptidases” (Bioorg Med Chem, 2019) are described below.

Bounds are passed on as bounds.

In assay [1] the test system is Insulin-regulated aminopeptidase (Homo sapiens). The experiment in a line: Inhibition of human recombinant IRAP expressed in baculovirus infected Sf9 cells using omniMMP fluorogenic substrate incubated for 5 to 10 mins by fluorescence spectrophotometry analysis.
Assay [2] deals with T1, Endoplasmic reticulum aminopeptidase 2 (Homo sapiens, UniProt Q6P179). Briefly: Inhibition of human recombinant ERAP2 expressed in baculovirus infected Sf9 cells using omniMMP fluorogenic substrate incubated for 5 to 10 mins by fluorescence spectrophotometry analysis.
The target of assay [3] is T2, Endoplasmic reticulum aminopeptidase 1 (Homo sapiens, UniProt Q9NZ08). The experiment in a line: Competitive inhibition of human recombinant ERAP1 expressed in baculovirus infected sf9 cells using L-AMC as substrate incubated for 5 to 10 mins by Michaelis-Menten analysis. Put shortly: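 ERAP1 (recombinant, as described previously) at 10 nM with L-AMC as substrate. Michaelis-Menten analysis as previously described. Ki for competitive inhibition derived using a KM for L-AMC of 546 μM.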

Assay [4] has as its target T2, Endoplasmic reticulum aminopeptidase 1. Briefly: Inhibition of human recombinant ERAP1 expressed in baculovirus infected Sf9 cells using omniMMP fluorogenic substrate incubated for 5 to 10 mins by fluorescence spectrophotometry analysis.
Assay [5] has as its target T1, Endoplasmic reticulum aminopeptidase 2. The experiment in a line: Competitive inhibition of human recombinant ERAP2 expressed in baculovirus infected sf9 cells using R-AMC as substrate incubated for 5 to 10 mins by Michaelis-Menten analysis.

T1 sequence (Q6P179 whole entry): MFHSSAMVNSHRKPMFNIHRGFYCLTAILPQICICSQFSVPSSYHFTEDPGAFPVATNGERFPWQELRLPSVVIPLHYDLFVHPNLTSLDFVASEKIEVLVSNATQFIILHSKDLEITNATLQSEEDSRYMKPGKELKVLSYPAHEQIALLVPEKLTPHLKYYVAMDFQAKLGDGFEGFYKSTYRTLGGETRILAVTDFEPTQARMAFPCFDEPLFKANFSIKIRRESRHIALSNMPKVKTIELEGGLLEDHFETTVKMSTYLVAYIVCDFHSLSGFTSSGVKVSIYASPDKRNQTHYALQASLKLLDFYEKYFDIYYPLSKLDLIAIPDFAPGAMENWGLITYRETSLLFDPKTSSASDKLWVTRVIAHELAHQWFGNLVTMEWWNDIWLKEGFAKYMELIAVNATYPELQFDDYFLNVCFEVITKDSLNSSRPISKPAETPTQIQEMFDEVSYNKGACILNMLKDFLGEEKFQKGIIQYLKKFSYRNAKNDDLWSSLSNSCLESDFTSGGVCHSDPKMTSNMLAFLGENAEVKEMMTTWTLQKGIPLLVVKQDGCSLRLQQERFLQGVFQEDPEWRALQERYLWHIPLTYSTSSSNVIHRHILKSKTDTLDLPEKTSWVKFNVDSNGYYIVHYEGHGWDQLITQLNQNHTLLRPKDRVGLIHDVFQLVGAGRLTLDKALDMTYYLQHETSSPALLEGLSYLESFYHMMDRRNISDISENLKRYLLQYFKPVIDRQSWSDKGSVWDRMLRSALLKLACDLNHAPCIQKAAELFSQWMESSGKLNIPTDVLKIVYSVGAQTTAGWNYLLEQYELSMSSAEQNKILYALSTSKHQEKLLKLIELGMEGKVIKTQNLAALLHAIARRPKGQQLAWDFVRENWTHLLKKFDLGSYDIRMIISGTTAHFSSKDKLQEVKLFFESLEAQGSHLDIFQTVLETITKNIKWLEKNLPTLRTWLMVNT
T2 sequence (Q9NZ08 whole entry): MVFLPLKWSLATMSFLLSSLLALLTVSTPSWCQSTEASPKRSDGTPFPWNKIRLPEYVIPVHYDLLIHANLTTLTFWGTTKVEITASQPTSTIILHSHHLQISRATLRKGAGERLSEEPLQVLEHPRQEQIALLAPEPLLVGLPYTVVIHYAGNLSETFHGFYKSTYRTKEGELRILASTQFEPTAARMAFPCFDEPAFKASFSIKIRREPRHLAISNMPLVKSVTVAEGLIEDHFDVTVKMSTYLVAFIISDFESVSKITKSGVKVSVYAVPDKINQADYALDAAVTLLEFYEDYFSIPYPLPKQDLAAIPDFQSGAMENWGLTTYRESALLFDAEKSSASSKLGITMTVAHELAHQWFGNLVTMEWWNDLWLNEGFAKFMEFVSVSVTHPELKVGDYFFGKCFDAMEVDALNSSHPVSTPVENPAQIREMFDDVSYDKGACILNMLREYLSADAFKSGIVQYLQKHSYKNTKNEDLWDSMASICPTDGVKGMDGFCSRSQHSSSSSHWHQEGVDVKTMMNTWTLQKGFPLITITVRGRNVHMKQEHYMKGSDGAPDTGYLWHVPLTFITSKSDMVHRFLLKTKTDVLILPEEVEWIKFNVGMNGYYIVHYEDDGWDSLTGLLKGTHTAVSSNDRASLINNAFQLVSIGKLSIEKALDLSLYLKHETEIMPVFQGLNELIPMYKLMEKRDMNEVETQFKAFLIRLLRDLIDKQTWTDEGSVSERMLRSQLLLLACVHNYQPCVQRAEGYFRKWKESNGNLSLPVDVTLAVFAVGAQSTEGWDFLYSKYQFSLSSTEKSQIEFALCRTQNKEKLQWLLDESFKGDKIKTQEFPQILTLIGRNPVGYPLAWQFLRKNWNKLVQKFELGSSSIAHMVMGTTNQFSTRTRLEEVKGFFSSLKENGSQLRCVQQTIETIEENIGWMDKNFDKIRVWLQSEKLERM

For `CCCC[C@H](N)C(=O)NNc1ccc(C(=O)N[C@@H](Cc2c[nH]c3ccccc23)C(=O)OCc2ccccc2)cc1`, in assay [1], the inhibition entry is “Dose-dependent effect”. For the same compound, the IC50 was determined as 2.2 µM in assay [2] and 11.9 µM in assay [4]. Further, the Ki in assay [3] was 10.9 µM; in assay [5], 1.2 µM.

Take `CCCC[C@H](N)C(=O)Nc1cccc(C(=O)N[C@@H](Cc2c[nH]c3ccccc23)C(=O)OCc2ccccc2)c1`: the values for the IC50 in assay [2] and in assay [4] were over 10 µM and over 100 µM, respectively.

Take `O=C(Cn1cccc(O)c1=O)NCCc1ccc(-c2ccccc2)cc1`: the IC50 is 50.3 µM in assay [2] and 19.1 µM in assay [4]. The Ki turned out to be 17.5 µM in assay [3] and 27.4 µM in assay [5].

On to `N[C@@H](CCc1ccccc1)C(=O)NNc1ccc(C(=O)N[C@@H](Cc2c[nH]c3ccccc23)C(=O)OCc2ccccc2)cc1`, for which the values for the IC50 in assay [2] and in assay [4] were over 10 µM and 11.9 µM, respectively. In assay [3], the Ki stood at 4.7 µM.

Take `CCCC[C@H](N)C(=O)Nc1cc(C(=O)N[C@@H](Cc2c[nH]c3ccccc23)C(=O)OCc2ccccc2)ccn1`: the IC50 in assay [2] and in assay [4] was over 10 µM throughout.

Regarding `COc1cccn(CC(=O)NCCc2ccc(-c3ccccc3)cc2)c1=S`, the IC50 in assay [2] stood at 31.9 µM; in assay [4], 25.6 µM. Also, the Ki turned out to be 23.4 µM in assay [3] and 17.4 µM in assay [5].

For the compound `CCCC[C@H](N)C(=O)Nc1ccc(C(=O)N[C@@H](Cc2c[nH]c3ccccc23)C(=O)OCc2ccccc2)cc1`, the IC50 in assay [2] was 8.8 µM; in assay [4], over 100 µM. Further, the Ki in assay [5] came to 4.8 µM.

For `CCCC[C@H](N)C(=O)NNc1cccc(C(=O)N[C@@H](Cc2c[nH]c3ccccc23)C(=O)OCc2ccccc2)c1`, the IC50 was 7.9 µM in assay [2] and over 10 µM in assay [4]. In addition, the Ki in assay [5] amounted to 4.3 µM.

As to `O=C(Cn1cccc(O)c1=O)N[C@@H](Cc1c[nH]c2ccccc12)C(=O)OCc1ccccc1`, the results for the IC50 in assay [2] and in assay [4] were 10.3 µM and 20.2 µM, respectively. Further, the Ki in assay [3] worked out at 18.5 µM; in assay [5], 0.7 µM.

Turning to `CC(C)[C@H](NC(=O)Cn1cccc(O)c1=O)C(=O)OCc1ccccc1`, the figures for the IC50 in assay [2] and in assay [4] were 8.9 µM and 48.5 µM, respectively. The values for the Ki in assay [3] and in assay [5] were 44 µM and 4.9 µM, respectively.

`O=C(Cn1cccc(O)c1=O)NCCc1c[nH]c2ccccc12`: the IC50 in assay [2] was 31.3 µM. Moreover, the Ki in assay [5] is 17.7 µM.
